From ChEMBL document CHEMBL2375232, “4-Amino-2-arylamino-5-indoloyl/cinnamoythiazoles, analogs of topsentin-class of marine alkaloids, induce apoptosis in HeLa cells” (Eur J Med Chem, 2013)
Calls of active or inactive are those of the source. No cut-off for these calls is given here.

Key:
HeLa [1] = test: Induction of apoptosis in human HeLa cells assessed as activation of caspase 8 after 48 hrs by fluorescence assay relative to control; format: functional
Summary of the method: (§1)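 Fluorogenic substrate assay. 1×10⁶ HeLa cells treated 48 h, lysed in Tris/phosphate buffer pH 7.5 with 1% Triton X-100. Lysate incubated 1 h at 37 °C in PIPES assay buffer pH 7.2 (DTT, EDTA, CHAPS, sucrose) with Ac-DEVD-AFC (caspase 3), Ac-IETD-AFC (caspase 8) or Ac-LEHD-AFC (caspase 9). AFC read at excitation 400 nm, emission 480–520 nm; fold RFU over untreated control; mean ± SD of three experiments.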

HeLa [2] = test: Inhibition of TNFalpha-induced NFkappaB activation (unknown origin) expressed in human HeLa cells at IC50 treated 24 hrs before TNFalpha challenge measured after 5 hrs by luciferase reporter gene assay; format: cell-based
HeLa [3] = test: Induction of apoptosis in human HeLa cells assessed as activation of caspase 9 after 48 hrs by fluorescence assay relative to control; format: functional; summary of the method: as §1
HeLa [4] = test: Induction of apoptosis in human HeLa cells assessed as activation of caspase 3 after 48 hrs by fluorescence assay relative to control; format: functional; summary of the method: as §1
HeLa [5] = test: Induction of apoptosis in human HeLa cells assessed as loss of mitochondrial membrane potential using JC-1 staining after 48 hrs by fluorescence microscopic analysis; format: functional, cell-based
Summary of the method: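 Treated cells (48 h, 24-well plates) were given JC-1 diluted in medium and incubated 10 min at 37 °C (or 15 min at RT), washed twice in PBS and viewed by fluorescence microscopy. Orange/red fluorescence marks intact membrane potential; green marks its loss. Confirmed in three independent experiments.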

HeLa [6] = test: Cell cycle arrest in human HeLa cells assessed as accumulation at S phase after 24 hrs by flow cytometry analysis (reference value: 4.5 +/- 0.2%); format: functional
HeLa [7] = test: Cell cycle arrest in human HeLa cells assessed as accumulation at G2/M phase after 24 hrs by flow cytometry analysis (reference value: 13.2 +/- 0.48%); format: functional
HeLa [8] = test: Cell cycle arrest in human HeLa cells assessed as accumulation at G0/G1 phase after 24 hrs by flow cytometry analysis (reference value: 80.7 +/- 0.47%); format: functional
HeLa [9] = test: Cell cycle arrest in human HeLa cells assessed as accumulation at sub-G0 phase after 24 hrs by flow cytometry analysis (reference value: 1.2 +/- 0.29%); format: functional
HeLa [10] = test: Induction of apoptosis in human HeLa cells assessed as nuclear condensation using DAPI staining at IC50 after 48 hrs by fluorescence microscopic analysis; format: functional, cell-based
Summary of the method: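 They were PBS-washed, stained with DAPI (1 µg/mL in methanol) for 10 min at 37 °C and imaged by fluorescence microscopy. Condensed chromatin or fragmented nuclei scored as apoptotic; three independent experiments.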

HeLa [11] = test: Induction of apoptosis in human HeLa cells using acridine orange/ethidium bromide staining at IC50 after 48 hrs by fluorescence microscopic analysis; format: functional, cell-based
Summary of the method: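 HeLa cells seeded at 75000/well in 24-well plates, treated at IC50 for 48 h, PBS-washed and stained with acridine orange/ethidium bromide mixture (each 100 µg/mL) for 30 min at 37 °C. Apoptotic morphology assessed by fluorescence microscopy; three independent experiments in duplicate.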

HeLa [12] = test: Cytotoxicity against human HeLa cells after 48 hrs by alamar blue assay; format: functional, cell-based
Summary of the method: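 Alamar blue (resazurin) viability assay. HeLa cells seeded at 5000 cells/well, treated 24 h later with a range of concentrations for 48 h. Alamar blue (0.2 mg/mL) was then added for 2–4 h and absorbance read at 570 and 595 nm. Survival is percent of untreated control; IC50 taken from the concentration–response curves; three experiments in triplicate.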

HeLa [13] = test: Cell cycle arrest in human HeLa cells assessed as accumulation at G2/M phase after 48 hrs by flow cytometry analysis (reference value: 16.6 +/- 0.16%); format: functional
HeLa [14] = test: Cell cycle arrest in human HeLa cells assessed as accumulation at S phase after 48 hrs by flow cytometry analysis (reference value: 7.2 +/- 0.77%); format: functional
HeLa [15] = test: Cell cycle arrest in human HeLa cells assessed as accumulation at G0/G1 phase after 48 hrs by flow cytometry analysis (reference value: 73.1 +/- 1.02%); format: functional
HeLa [16] = test: Cell cycle arrest in human HeLa cells assessed as accumulation at sub-G0 phase after 48 hrs by flow cytometry analysis (reference value: 2.3 +/- 0.37%); format: functional

Row | SMILES | fold change (FC) (HeLa [1]) | inhibition (HeLa [2]) | fold change (FC) (HeLa [3]) | fold change (FC) (HeLa [4]) | Activity (HeLa [5]) | Activity (HeLa [6]) | Activity (HeLa [7]) | Activity (HeLa [8]) | Activity (HeLa [9]) | Activity (HeLa [10]) | Activity (HeLa [11]) | IC50 (HeLa [12]) | Activity (HeLa [13]) | Activity (HeLa [14]) | Activity (HeLa [15]) | Activity (HeLa [16])
1 | COc1cc(/C=C/C(=O)CC(=O)/C=C/c2ccc(O)c(OC)c2)ccc1O [CURCUMIN] | 1.4 | 79% | 1.7 | 2.1 | Active |  |  |  |  |  |  |  |  |  |  | 
2 | COc1ccc(/C=C/C(=O)c2sc(Nc3ccc(Cl)cc3)nc2N)cc1O | 1.2 | 56% | 2.6 | 2.2 | Active | 6.8% | 51.4% | 15.37% | 25.8% | Active | Active | 30 µM | 35.8% | 9% | 15% | 35%
3 | COc1ccc(Nc2nc(N)c(C(=O)c3c[nH]c4ccccc34)s2)cc1 | 1.1 | 34% | 1.6 | 2.8 | Active | 4.2% | 35.3% | 43.2% | 16.7% | Active | Active | 1 µM | 12.5% | 7.8% | 24% | 49%
4 | Nc1nc(Nc2ccc(Cl)cc2)sc1C(=O)c1c[nH]c2ccccc12 | 0.96 | 80% | 2.5 | 2.5 | Active | 8.12% | 11.8% | 56.34% | 23.74% | Active | Active | 45 µM | 21.56% | 8.95% | 13.75% | 55.33%
5 | COc1ccc(Nc2nc(Nc3ccc(Cl)cc3)c(C(=O)c3c[nH]c4ccccc34)s2)cc1 | 1.54 | 72% | 4.4 | 2.4 | Active | 10.19% | 17.51% | 59.13% | 13.17% | Active | Active | 20 µM | 9.78% | 7.69% | 38.53% | 42.37%
6 | COc1cc(/C=C/C(=O)c2sc(Nc3ccc(Cl)cc3)nc2N)ccc1O | 0.9 | 87% | 2.3 | 1.5 | Active | 4.4% | 27.2% | 64.7% | 3.4% | Active | Active | 60 µM | 28.2% | 14.2% | 38% | 16.7%
